Reference: ChEMBL document CHEMBL3352177, “C-glycoside mimetics inhibit glioma stem cell proliferation, migration, and invasion” (J Med Chem, 2014)

Columns and labels:
A-431 = assay: Antiproliferative activity against human A431 cells after 48 to 72 hrs by MTT assay; format: functional, cell-based
Outline: (§1)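 MTT assay read 48 and 72 h after compound addition. Cell lines grown in DMEM with 10% heat-inactivated FCS, 2 mM L-glutamine, 1 mM sodium pyruvate; GBM stem cells grown as nonadherent neurospheres. IC50 by Hill equation fit; ≥3 independent experiments, each point repeated six times.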

[1] = Antiproliferative activity against human Caco2 cells after 48 to 72 hrs by MTT assay; format: functional, cell-based; details: Caco-2; outline: as §1
MDA-MB-231 = assay: Antiproliferative activity against human MDA-MB-231 cells after 48 to 72 hrs by MTT assay; format: functional, cell-based; outline: as §1
MDA-MB-435 = assay: Antiproliferative activity against human MDA-MB-435 cells after 48 to 72 hrs by MTT assay; format: functional, cell-based; outline: as §1
[2] = Antiproliferative activity against human HuH7 cells after 48 to 72 hrs by MTT assay; format: functional, cell-based; details: Huh-7; outline: as §1
[3] = Antiproliferative activity against mouse B16F10 cells after 48 to 72 hrs by MTT assay; format: functional, cell-based; details: B16-F10; outline: as §1
DU-145 = assay: Antiproliferative activity against human DU145 cells after 48 to 72 hrs by MTT assay; format: functional, cell-based; outline: as §1
C6 [4] = assay: Antiproliferative activity against rat C6 cells after 48 to 72 hrs by MTT assay; format: functional, cell-based; outline: as §1
SNB-75 [5] = assay: Antiproliferative activity against human SNB75 cells after 48 to 72 hrs by MTT assay; format: functional, cell-based; outline: as §1
[6] = Antiproliferative activity against human Gli7 cells after 48 to 72 hrs by MTT assay; format: functional, cell-based; outline: as §1
[7] = Antiproliferative activity against human Gli4F11 cells after 48 to 72 hrs by MTT assay
[8] = Antimigratory activity against human Gli4 cells on matrix containing vitronectin after 24 hrs by 2-D migration assay; format: functional, cell-based
Outline: (§2)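 Boyden chamber 2D migration toward serum over 24 h on fibronectin, vitronectin or laminin matrix. Cells in DMEM with 0.1% BSA in the upper compartment with or without compound; 10% FCS medium below. Gli4/Gli7 taken from neurosphere cultures. Migrated cells methanol-fixed, crystal violet stained, counted at ×200. Ki from Hill equation fit; ≥3 independent experiments, each point in quadruplicate.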

[9] = Antimigratory activity against human Gli4 cells on matrix containing fibronectin after 24 hrs by 2-D migration assay; format: functional, cell-based; outline: as §2
[10] = Antimigratory activity against human Gli7 cells on matrix containing fibronectin after 24 hrs by 2-D migration assay; format: functional, cell-based; outline: as §2
SNB-75 [11] = assay: Antimigratory activity against human SNB75 cells on matrix containing fibronectin after 24 hrs by 2-D migration assay; format: functional, cell-based; outline: as §2
C6 [12] = assay: Antimigratory activity against rat C6 cells on matrix containing fibronectin after 24 hrs by 2-D migration assay; format: functional, cell-based; outline: as §2
[13] = Antimigratory activity against human Gli7 cells on matrix containing vitronectin after 24 hrs by 2-D migration assay; format: functional, cell-based; outline: as §2
SNB-75 [14] = assay: Antimigratory activity against human SNB75 cells on matrix containing vitronectin after 24 hrs by 2-D migration assay; format: functional, cell-based; outline: as §2
C6 [15] = assay: Antimigratory activity against rat C6 cells on matrix containing vitronectin after 24 hrs by 2-D migration assay; format: functional, cell-based; outline: as §2
[16] = Antimigratory activity against human Gli4 cells on matrix containing laminin after 24 hrs by 2-D migration assay; format: functional, cell-based; outline: as §2
[17] = Antimigratory activity against human Gli7 cells on matrix containing laminin after 24 hrs by 2-D migration assay; format: functional, cell-based; outline: as §2
SNB-75 [18] = assay: Antimigratory activity against human SNB75 cells on matrix containing laminin after 24 hrs by 2-D migration assay; format: functional, cell-based; outline: as §2
C6 [19] = assay: Antimigratory activity against rat C6 cells on matrix containing laminin after 24 hrs by 2-D migration assay; format: functional, cell-based; outline: as §2

SMILES	IC50 (A-431) [µM]	IC50 [1] [µM]	IC50 (MDA-MB-231) [µM]	IC50 (MDA-MB-435) [µM]	IC50 [2] [µM]	IC50 [3] [µM]	IC50 (DU-145) [µM]	IC50 (C6 [4]) [µM]	IC50 (SNB-75 [5]) [µM]	IC50 [6] [µM]	IC50 [7] [µM]	also measured
CCCC[P@@]1(=O)O[C@H]([C@H]2COC(C)(C)O2)[C@@H]2OC(C)(C)O[C@@H]2[C@@H]1O	0.55	> 100	> 100	> 100	> 100	> 100	> 100	8.62	6.21	2.88	6.12	
CC1(C)O[C@H]2[C@@H]([C@H]3COC(C)(C)O3)O[P@](=O)(c3ccccc3)[C@@H](O)[C@H]2O1	1.11	> 100	9.37	16.6	> 100	9.95	> 100	0.5	14.3	3.16	38.4	
CC1(C)O[C@H]2[C@@H]([C@H]3COC(C)(C)O3)O[P@](=O)(c3ccccc3)[C@@H](Oc3ccc(N)cc3)[C@H]2O1	> 100	> 100	4.82	3.36	23.6	4.69	> 100	9.35	6.23	1.77	2.98	
CC(=O)N[C@@H]1[C@H]2OC(C)(C)O[C@H]2[C@@H]([C@H]2COC(C)(C)O2)O[P@@]1(=O)c1ccccc1	0.13	36	23.2	9.61	21.9	14.9	31.2	0.65	0.65	0.5	0.54	
Cc1ccc(N[C@@H]2[C@H]3OC(C)(C)O[C@H]3[C@@H]([C@H]3COC(C)(C)O3)O[P@@]2(=O)c2ccccc2)cc1	4.67	> 100	3.72	2.65	23.6	2.02	> 100	5.5	5.37	2.8	5.55	
CC[P@@]1(=O)O[C@H]([C@H]2COC(C)(C)O2)[C@@H]2OC(C)(C)O[C@@H]2[C@@H]1O	> 100	> 100	> 100	> 100	> 100	> 100	> 100	8.66	4.92	2.5	3.8	Ki [8]: 0.194 µM; Ki [9]: 0.1 µM; Ki [10]: 0.064 µM; Ki (SNB-75 [11]): 0.019 µM; Ki (C6 [12]): 0.027 µM; Ki [13]: 0.438 µM; Ki (SNB-75 [14]): 0.066 µM; Ki (C6 [15]): 0.047 µM; Ki [16]: 0.239 µM; Ki [17]: 1.05 µM; Ki (SNB-75 [18]): 0.027 µM; Ki (C6 [19]): 0.025 µM
CC(=O)O[C@H]1[C@H]2OC(C)(C)O[C@H]2[C@@H]([C@H]2COC(C)(C)O2)O[P@]1(=O)c1ccccc1	> 100	> 100	> 100	> 100	> 100	> 100	> 100	10.2	1.37	3.62	8.76	
Cc1ccc(S(=O)(=O)O[C@H]2[C@H]3OC(C)(C)O[C@H]3[C@@H]([C@H]3COC(C)(C)O3)O[P@]2(=O)c2ccccc2)cc1	4.44	> 100	2.66	4.02	> 100	1.64	> 100	6.99	9.42	2.8	5.41	
CC1(C)O[C@H]2[C@@H]([C@H]3COC(C)(C)O3)O[P@@](=O)(c3ccccc3)[C@@H](O)[C@H]2O1	0.98	> 100	6.08	11	> 100	10.2	> 100	> 100	13.4	3.72	8.56	
CC1(C)O[C@@H]2[C@H](O1)[C@@H](Nc1ccccc1)[P@](=O)(c1ccccc1)O[C@@H]2[C@H]1COC(C)(C)O1	1.26	> 100	3.83	2.48	24.2	1.96	> 100	10.3	9.99	1.82	2.68	
CC1(C)O[C@H]2[C@@H]([C@H]3COC(C)(C)O3)O[P@](=O)(c3ccccc3)[C@@H](Oc3ccc([N+](=O)[O-])cc3)[C@H]2O1	2.02	> 100	> 100	> 100	> 100	> 100	> 100	31.4	3.11	2.07	3.91	
CC1(C)O[C@H]2[C@@H]([C@H]3COC(C)(C)O3)O[P@](=O)(c3ccccc3)[C@@H](OS(C)(=O)=O)[C@H]2O1	4.85	> 100	3.45	1.96	24	2.08	> 100	1.11	6.28	2.71	6.81	
CC1(C)O[C@H]2[C@@H]([C@H]3COC(C)(C)O3)O[P@](=O)(c3ccccc3)[C@@H](OC(=O)c3ccccc3)[C@H]2O1	4.35	> 100	1.16	0.66	> 100	13.5	> 100	8.51	9.54	1.93	3.22	
CC1(C)O[C@@H]2[C@H](O1)[C@@H](NCc1ccccc1)[P@](=O)(c1ccccc1)O[C@@H]2[C@H]1COC(C)(C)O1	4.7	> 100	4.17	3.99	23.8	2.05	> 100	14.8	5.16	4.62	2.79	
CC1(C)O[C@@H]2[C@H](O1)[C@@H](N)[P@](=O)(c1ccccc1)O[C@@H]2[C@H]1COC(C)(C)O1	> 100	> 100	4.15	1.16	16.3	1.02	> 100	24.4	2.96	1.29	1.37	
CC1(C)O[C@H]2[C@@H]([C@H]3COC(C)(C)O3)O[P@](=O)(c3ccccc3)[C@@H](Oc3ccc([N+](=O)[O-])c([N+](=O)[O-])c3)[C@H]2O1	0.84	> 100	6.35	2.66	23.8	2.59	> 100	9.44	6.99	1.93	2.87	
CC1(C)O[C@@H]2[C@H](O1)[C@@H](O)[P@@](=O)(c1ccccc1)O[C@@H]2[C@H]1COC(C)(C)O1	0.77	> 100	5.6	11.6	> 100	10.4	> 100	> 100	16.1	5.81	11.4	
